# Cav3 T inh: human Cav3.2 channel inhibition, primary screen; O95180; Cav3.2-expressing cells, Fluo-4 calcium fluorescence FDSS; stronger effect = lower value; B-score at 10 µM; actives 4% (n = 100,000); AID 449739;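 active = single-dose well whose peak fluorescence ratio is a statistical outlier from its plate by either plate-standardised score or position-corrected B-score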
# PostGolgi yeast: growth inhibition of a yeast mutant, post-Golgi transport screen | AID 739 | actives 0.9% (n = 98,000) | inhibition, % at 10 µM | post-Golgi transport phenotypic cell assay;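 note: yeast cells grown in 1536-well plates; yeast grown about 18 h at 30C before absorbance read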
# tolC growth inh: growth inhibitors of E. coli BW25113 tolC mutant; OD615; growth inhibition, % at 10 µM (by protocol); actives 2.2% (n = 65,000); AID 573;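 active = growth inhibition at or above a cutoff equal to the mean over every tested compound plus 3 SD, cut at about 60% in these data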;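 note: growth measured after 20 h incubation at 37 °C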
#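 Material: E. coli BW25113 ΔtolC::kan, tolC deletion mutant strain. Measure: percent growth inhibition. Schedule: 37 °C, 20 h exposure. Doses: single-point testing at 10 µM. Signal: A615 absorbance measurement. Buffer or medium: kanamycin-containing LB broth (50 µg/mL).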
# Ecoli WT expand: growth inhibitors of E. coli BW25113 wild type | OD600 absorbance | growth inhibition, % at 100 µM | actives 0.15% (n = 98,000) | AID 710;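 active = growth inhibition above about 50% at one test dose, limit read from the data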;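 note: growth measured after 20 h incubation at 37 °C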
# PostGolgi ctrl: yeast control strain growth, post-Golgi counter-screen; AID 738; actives 5% (n = 98,000); inhibition, % at 10 µM; efflux-deficient yeast background strain, growth absorbance A615, 16 h
# Hits are given with their value; . = inactive; / = not tested or not shown. A selection: hits, their analogues and other compounds. The true share with any hit is near 8.4%. Cut-off read from the data, not from the text of the source, unless noted: active = inhibition above about 30%; inactive = the rest.
SMILES,Cav3 T inh,PostGolgi yeast,tolC growth inh,Ecoli WT expand,PostGolgi ctrl
CCCNC(=O)C1CC(=O)N(c2ccc(OCC(=O)Nc3cc(C)cc(C)c3)cc2)C1 (configuration not stated),.,/,.,/,/
COC(=O)C1=C[C@@H](C(=O)OC)[C@@H]2C3=C(C(=O)[C@@]2(C)NC(=O)c2ccccc2)[C@H](C)C(C(=O)OC)=C(C(=O)OC)[C@@H]3C1,.,/,/,/,/
COc1ccc(C)cc1S(=O)(=O)N(CC(=O)O)c1ccc(F)cc1,/,.,.,.,.
CCSc1nnc(-c2cnn(-c3ccccc3)c2-n2cccc2)n1C,.,.,/,.,.
CCOc1ccc(NC(=O)CN2CCN(CC(=O)Nc3ccc(Cl)c(C(F)(F)F)c3)CC2)cc1,-6.2,.,/,.,35
O=C(CN1CCN(S(=O)(=O)c2ccc(F)cc2)CC1)Nc1ccc(Cl)c(C(F)(F)F)c1,/,.,64,.,33
CC12CC3CC(C)(C1)CC(C(=O)NC1=NCCS1)(C3)C2,.,.,/,.,38
O=C(COc1ncnc2sccc12)N1CCN(S(=O)(=O)c2ccc(Cl)cc2)CC1,.,.,.,.,.
COc1ccc(C2NC(C(=O)O)CS2)cc1COCC(F)(F)F (configuration not stated),.,.,.,.,.
COc1ccc(OCC(=O)N2CCN(c3nnc(-c4ccccc4)c4ccccc34)CC2)cc1,-5.8,.,.,.,32
COc1cccc(NC(=O)CSc2nnc(-c3cc(-c4ccccn4)nc4ccccc34)o2)c1,.,.,.,.,50
COc1ccc2nc(SCC(=O)Nc3ccc(S(=O)(=O)N4CCCC4)cc3)c(C#N)cc2c1,.,.,.,.,33
Cn1c(=NC(=O)CN2C(=O)C3CC=CCC3C2=O)sc2ccccc21 (configuration not stated),.,.,.,.,.
Cc1ccc(S(=O)(=O)Nc2ccccc2-c2ccccc2)cc1,-5.8,.,/,.,.
Fc1ccc(C2CC(c3ccco3)=NN2c2ccccc2)cc1 (configuration not stated),.,.,/,.,.
COC(=O)c1sc2cc(C(F)(F)F)cnc2c1-c1ccccc1,.,.,/,.,45
Cc1ccc(Nc2nc(C)c(CCC(C)C)c(=O)[nH]2)cc1,.,.,.,.,.
CC(C)NC(=O)c1ccccc1NC(=O)CN(c1ccc2c(c1)OCO2)S(C)(=O)=O,.,.,.,.,.
CCOC(=O)c1cnc2ccc(C)cc2c1Sc1ccccc1,.,.,/,.,31
Cc1ccc(-c2ccc(/C=N/n3cnnc3)o2)cc1Cl,.,80,.,.,60
CCOc1ccc2oc(-c3ccccc3)c(C(=O)N3CCN(CCO)CC3)c2c1,.,.,.,.,.
COc1ccc(Sc2cnn(-c3ccccc3)c(=O)c2Cl)cc1,.,.,/,.,.
O=[N+]([O-])c1cc(C(F)(F)F)ccc1NCCc1c[nH]c2ccc(O)cc12,.,.,/,.,55
CCc1ccc(C(=O)N2CCC(c3nc4ccccc4s3)CC2)cc1,.,.,/,.,37
O=c1[nH]c(SCc2ccc(Cl)cc2)nc2c1CCC2,.,.,.,.,.
SMILES,Cav3 T inh,PostGolgi yeast,tolC growth inh,Ecoli WT expand,PostGolgi ctrl
COc1c(C)cc(Br)cc1C(=O)Nc1cccc(-c2nc3ncccc3o2)c1,.,.,.,.,41
CNC(=O)C1CC(=O)N(c2ccc(C)cc2)C1 (configuration not stated),-3.8,.,.,.,.
CC(=O)c1c(O)cc(C)n(Nc2nc(C)cc(C)n2)c1=O,.,.,73,.,.
COc1nc(NC23CC4CC(CC(C4)C2)C3)nc(OC)n1,.,.,.,.,34
CCN1c2ccccc2-c2nc3ccccc3n2C1c1ccccn1 (configuration not stated),.,.,.,.,40
Cn1c(SCc2ccon2)nc2ccccc2c1=O,.,.,.,.,.
COc1ccc2nc(SCC(=O)N3CCCCCC3)c(C#N)cc2c1,.,.,.,.,32
Cc1ccc(NC(=O)CS(=O)CC(=O)NC(C)CCc2ccco2)cc1Cl (configuration not stated),.,.,.,.,47
Cn1c(C(=O)OCC(=O)NCCc2ccccc2)cc2sccc21,.,.,.,.,.
CCCCOc1ccccc1P(=O)(O)CP(=O)(c1ccccc1)c1ccccc1,.,.,.,.,.
CN(CC(=O)N1CCN(c2cccc(Cl)c2)CC1)S(=O)(=O)c1cccs1,.,.,/,.,.
CC1CN(c2cc(-c3ccccc3)c3ccccc3n2)CC(C)O1 (configuration not stated),.,.,/,.,.
Cc1cc(C(=O)OCC(=O)NCc2ccco2)c(C)n1-c1ccc(F)cc1,-4.4,.,.,.,.
O=C(CSc1nccc2ccccc12)N1CCN(Cc2ccc3c(c2)OCO3)CC1,/,/,.,/,/
Brc1ccc(C2Nc3cccc4cccc(c34)N2)o1,-5.4,.,.,.,.
Cc1ccccc1OCc1nnc2n1CC(C)S2 (configuration not stated),.,.,.,.,.
CCn1c(SCC(=O)Nc2nc3ccc(C)cc3s2)nc2c(c1=O)SC(C)C2 (configuration not stated),.,.,.,.,84
CCOC(=O)C(C)C1(O)c2ccccc2-c2ncccc21 (configuration not stated),.,.,.,.,.
COC(=O)CSC1=C(C#N)C(c2ccc(C(C)C)cc2)CC(=O)N1 (configuration not stated),.,.,.,.,.
Cc1csc(NC(=O)CSc2nnc(Cc3cccn3C)n2CCc2ccccc2)n1,-8.4,.,.,.,.
CCOc1cc(CNc2ncc(-c3ccc(OC)cc3)n2C)ccc1O,.,.,.,.,.
O=C1CC(c2ccc3c(c2)OCO3)CN1 (configuration not stated),.,.,.,.,.
CC(C)(C)NC(=O)COC(=O)c1cc(F)c(F)cc1Cl,.,.,/,.,.
CC(C)(C)NC(=O)COC(=O)c1cc(S(=O)(=O)N2CCCCC2)ccc1N1CCOCC1,.,.,/,.,.
CC(C)c1ccc(/C=C/C(=O)NC2=NCCS2)cc1,/,.,/,.,33
O=C(c1ccco1)N1CCN(c2ccc(Cl)c(Cl)c2)CC1,-4.1,/,.,/,/
O=C(Cn1ccc2ccccc2c1=O)NCCC(=O)N1CCN(c2cccc(C(F)(F)F)c2)CC1,.,.,.,.,.
CCOC(=O)Cc1csc(SCc2nc3ccccc3c(=O)[nH]2)n1,.,.,.,.,.

# Screening data deposited in PubChem by several laboratories.
